Experimental findings from ChEMBL document CHEMBL4715707, “Allosteric Indole Amide Inhibitors of p97: Identification of a Novel Probe of the Ubiquitin Pathway” (ACS Med Chem Lett, 2016) are described below.

The structures appear in SMILES notation. ≈ marks a conversion by molar mass, not a printed value. Calls of active or inactive are those of the source. No cut-off for these calls is given here.

A word on the IC50: it is the concentration that gives 50% inhibition. By Papp B→A is commonly meant the apparent permeability from the basolateral to the apical side of a cell layer. What is called Papp A→B is how fast a substance crosses the layer from the apical side. Usually half-life stands for how long it takes for the measured level to halve. As usually defined, the solubility is the dissolved amount per volume that the medium holds. Higher therefore signals a readily soluble substance. Usually Ki stands for the dissociation constant of the complex between target and ligand, obtained from inhibition or displacement.

For data set [1], the target named is T1, Transitional endoplasmic reticulum ATPase (Homo sapiens, UniProt P55072). Description: Inhibition of recombinant human full length Avi-tagged p97 (1 to 806 residues) expressed in Escherichia coli Rosetta 2(DE3) using 100 uM ATP as substrate incubated for 90 mins by ADP-glo assay. Summed up:
(§1)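 ADP-Glo luminescent detection of ADP formed by wild-type p97 ATPase. Enzyme was 20 nM WT p97 (indole amide series) or 10 nM (pyridine indole amide series), with ATP at 20 or 100 μM. n is the number of independent replicates, each run in duplicate or triplicate.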
In general terms: In ADP-Glo the light output rises with the ADP produced.
Target sequence in this assay (P55072 whole entry, the tested form may be a part): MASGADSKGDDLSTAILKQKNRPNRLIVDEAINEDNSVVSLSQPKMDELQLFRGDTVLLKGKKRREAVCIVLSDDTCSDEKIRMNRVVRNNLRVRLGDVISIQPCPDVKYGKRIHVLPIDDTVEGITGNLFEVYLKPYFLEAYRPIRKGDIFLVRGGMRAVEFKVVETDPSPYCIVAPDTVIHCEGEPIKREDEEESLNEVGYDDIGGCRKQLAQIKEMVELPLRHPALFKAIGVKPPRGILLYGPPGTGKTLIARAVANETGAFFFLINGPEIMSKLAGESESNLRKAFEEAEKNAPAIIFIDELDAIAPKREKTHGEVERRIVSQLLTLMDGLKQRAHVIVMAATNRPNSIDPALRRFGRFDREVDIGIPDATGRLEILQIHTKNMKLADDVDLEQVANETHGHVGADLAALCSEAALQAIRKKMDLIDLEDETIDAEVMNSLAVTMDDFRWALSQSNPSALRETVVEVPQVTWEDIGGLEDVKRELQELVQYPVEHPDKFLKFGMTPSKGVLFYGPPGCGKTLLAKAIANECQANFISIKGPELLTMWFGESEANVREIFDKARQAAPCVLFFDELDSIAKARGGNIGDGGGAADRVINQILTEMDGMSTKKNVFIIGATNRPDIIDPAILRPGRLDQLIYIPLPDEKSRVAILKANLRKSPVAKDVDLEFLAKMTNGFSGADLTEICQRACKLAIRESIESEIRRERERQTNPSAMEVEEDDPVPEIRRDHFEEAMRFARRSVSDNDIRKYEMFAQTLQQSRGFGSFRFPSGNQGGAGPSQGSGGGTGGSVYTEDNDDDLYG

Data set [2] addresses T1, Transitional endoplasmic reticulum ATPase. Nature of the data set: Inhibition of recombinant human full length Avi-tagged p97 (1 to 806 residues) expressed in Escherichia coli Rosetta 2(DE3) using 20 uM ATP as substrate incubated for 90 mins by ADP-glo assay. The procedure, abridged:
as §1
Target sequence in this assay (P55072 whole entry, the tested form may be a part): as above

Data set [3] can be described thus: Apparent permeability across basolateral to apical side in MDCK cells. Type of data set: ADME, cell-based, Canis lupus familiaris. The conditions noted are these: dog. Summed up: (§2)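 Bidirectional permeability measured across MDCK cell monolayers, reported as apparent permeability (Papp) in cm/s for each direction.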
A short description of data set [4]: Apparent permeability across apical to basolateral side in MDCK cells. The conditions noted are these: dog. Type of data set: ADME, cell-based, Canis lupus familiaris. Summed up: as §2
Data set [5] can be described thus: Metabolic stability in human microsomes assessed as half life. It counts as ADME, Microsome.
Data set [6] is described as follows: Aqueous solubility of compound at pH 7. The settings on record: buffer. It counts as physicochemical. Summed up: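 Aqueous solubility determined in PBS at pH 7.4.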
Data set [7] can be described thus: Metabolic stability in mouse microsomes assessed as half life. It counts as ADME, Microsome.
In data set [8] the target is T1, Transitional endoplasmic reticulum ATPase. Description: Competitive inhibition of recombinant human full length Avi-tagged p97 (1 to 806 residues) expressed in Escherichia coli Rosetta 2(DE3) using 20 uM ATP as substrate incubated for 90 mins by ADP-glo assay based Michaelis-Menten plot analysis.
Target sequence in this assay (P55072 whole entry, the tested form may be a part): as above
For data set [9] the target is unchanged. Nature of the data set: Uncompetitive inhibition of recombinant human full length Avi-tagged p97 (1 to 806 residues) expressed in Escherichia coli Rosetta 2(DE3) using 20 uM ATP as substrate incubated for 90 mins by ADP-glo assay based Michaelis-Menten plot analysis. The procedure, abridged: (§3)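 ATP-dependence of inhibition assessed by determining IC50 at three ATP levels (5, 20 and 100 μM) in the ADP-Glo p97 ATPase assay. Inhibition mode was assigned from the shift in IC50 with increasing ATP.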
Target sequence in this assay (P55072 whole entry, the tested form may be a part): as above

Data set [10] shares this target. Nature of the data set: Inhibition of recombinant human full length Avi-tagged p97 (1 to 806 residues) expressed in Escherichia coli Rosetta 2(DE3) using 5 uM ATP as substrate incubated for 90 mins by ADP-glo assay. The procedure, abridged: as §3
Target sequence in this assay (P55072 whole entry, the tested form may be a part): as above
For data set [11] the target is unchanged. Description: Binding affinity to recombinant human full length C-terminal Avi-tagged p97 D2 domain (461 to 806 residues) expressed in Escherichia coli Rosetta 2(DE3) assessed as binding constant by SPR analysis.
Target sequence in this assay (P55072 2-806 limits assumed): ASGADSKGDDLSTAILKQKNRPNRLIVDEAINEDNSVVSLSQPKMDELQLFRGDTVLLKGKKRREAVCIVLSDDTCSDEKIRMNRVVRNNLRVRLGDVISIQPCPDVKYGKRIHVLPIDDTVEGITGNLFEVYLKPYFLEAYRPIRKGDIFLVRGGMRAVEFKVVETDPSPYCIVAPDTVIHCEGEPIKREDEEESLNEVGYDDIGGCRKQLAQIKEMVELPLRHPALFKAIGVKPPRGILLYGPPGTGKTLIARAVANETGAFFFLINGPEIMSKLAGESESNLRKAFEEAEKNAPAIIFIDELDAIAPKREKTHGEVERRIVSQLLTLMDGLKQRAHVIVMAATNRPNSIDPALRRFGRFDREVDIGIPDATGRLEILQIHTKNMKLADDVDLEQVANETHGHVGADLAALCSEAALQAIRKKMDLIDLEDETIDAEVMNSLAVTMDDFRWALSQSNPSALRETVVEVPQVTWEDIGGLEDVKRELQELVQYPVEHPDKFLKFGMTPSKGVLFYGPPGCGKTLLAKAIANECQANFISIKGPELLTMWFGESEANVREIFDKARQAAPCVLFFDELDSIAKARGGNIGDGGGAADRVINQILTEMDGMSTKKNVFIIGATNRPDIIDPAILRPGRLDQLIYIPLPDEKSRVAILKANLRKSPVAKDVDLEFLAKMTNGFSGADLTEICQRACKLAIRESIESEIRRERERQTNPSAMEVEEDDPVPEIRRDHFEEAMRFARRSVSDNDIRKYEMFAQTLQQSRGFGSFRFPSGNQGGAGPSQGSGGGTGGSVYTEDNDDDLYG
For data set [12] the target is unchanged. Nature of the data set: Binding affinity to recombinant human full length N-terminal Avi-tagged p97 ND1 domain (1 to 458 residues) expressed in Escherichia coli Rosetta 2(DE3) assessed as binding constant by SPR analysis. Background: SPR reads the build-up and loss of mass on a sensor chip optically.
Target sequence in this assay (P55072 2-806 limits assumed): as above
For data set [13] the target is unchanged. Nature of the data set: Binding affinity to recombinant human full length Avi-tagged p97 (1 to 806 residues) expressed in Escherichia coli Rosetta 2(DE3) assessed as binding constant by SPR analysis.
Target sequence in this assay (P55072 2-806 limits assumed): as above

For the compound `CCc1cc2cc(NC(=O)c3nccnc3N)ccc2[nH]1`, in data set [1], the IC50 came out at 13 µM.

Turning to `Cc1cc2cc(NC(=O)c3ncccc3N)ccc2[nH]1`, the IC50 in data set [2] was > 50 µM.

Turning to `Nc1nccnc1C(=O)Nc1ccc2[nH]ccc2c1`, the IC50 in data set [2] is > 50 µM.

Take `Cc1cc2cc(NC(=O)c3cnccn3)ccc2[nH]1`: in data set [2], the IC50 was > 50 µM.

Regarding `Cc1cc2cc(NC(=O)c3nccnc3N)ccc2n1C`, the IC50 in [1] is > 50 µM.

For `Cc1[nH]c2ccc(NC(=O)c3nccnc3N)cc2c1C`, the IC50 in data set [2] was > 50 µM.

Consider `Cc1cc2cc(NC(=O)c3cccnc3N)ccc2[nH]1`, for which, in data set [3], the Papp B→A came to 46 ×10⁻⁶ cm/s. In addition, in data set [4], the Papp A→B came to 71 ×10⁻⁶ cm/s. Besides, the figures for the half-life in data set [5] and in data set [7] were > 60 min and 5 min, respectively. The compound also returned a solubility in [6] of 330 µM (≈ 87.9 µg/mL). Besides, the IC50 is 0.5 µM in data set [1] and 2.6 µM in data set [2]. For the same compound, the Ki is 3.5 µM in data set [8] and 0.74 µM in data set [9].

Take `Cc1cc2cc(NC(=O)c3nccnc3N)ccc2[nH]1`: the solubility in data set [6] was determined as 56 µM (≈ 15 µg/mL). Moreover, the values for the IC50 in data set [10], in data set [1] and in data set [2] were 26 µM, 3.5 µM and 11.5 µM, respectively. Further, in data set [11], the outcome was Active. In data set [12], the outcome was inactive. The Kdiss in data set [13] is 9.1 µM.
